Source: PubChem (Johns Hopkins Ion Channel Center)
hERG protect = hERG rescue from dofetilide block, primary screen, cell-based, CHO-hERG, FluxOR thallium flux, dofetilide IC70. Voltage-gated inwardly rectifying potassium channel KCNH2 (Homo sapiens), Q12809. activation (rescue from dofetilide block), less the hit threshold, % at 10 µM. dofetilide IC70 present. AID 1511, 2009. 0.51% of 310,000 active;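 active = activation above the mean of controls blocked by dofetilide plus 5 SD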;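 note: thallium influx through hERG after potassium depolarization seen as dye fluorescence rise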
KCNQ1 inh = inhibitors of human KCNQ1 channel, primary screen, cell-based, thallium flux, high-throughput; Potassium voltage-gated channel subfamily KQT member 1 (Homo sapiens), P51787; CHO-K1 KCNQ1, FluxOR thallium flux fluorescence; hits give high values; B-score at 10 µM; 1.3% of 310,000 active;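 active = compounds whose thallium flux B-score, printed positive for inhibition, exceeds three library SD while starting fluorescence stays within three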;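 note: channel opened by potassium depolarization with thallium stimulus after 20 min compound exposure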
KCNK9 block = KCNK9 potassium channel inhibitors, primary screen, HEK293 cells, thallium flux; Potassium channel subfamily K member 9 (Homo sapiens), Q9NPC2; 1.2% of 310,000 active; FluxOR thallium flux fluorescence; hits give low values; B-score at 10 µM; AID 488922, 2010;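 active = ratio B-score over 3 SD below the library mean, with starting fluorescence within 5 SD of its mean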;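 note: negative B-score means less thallium flux so channel inhibition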
Target sequence (Q9NPC2 whole entry, looked up): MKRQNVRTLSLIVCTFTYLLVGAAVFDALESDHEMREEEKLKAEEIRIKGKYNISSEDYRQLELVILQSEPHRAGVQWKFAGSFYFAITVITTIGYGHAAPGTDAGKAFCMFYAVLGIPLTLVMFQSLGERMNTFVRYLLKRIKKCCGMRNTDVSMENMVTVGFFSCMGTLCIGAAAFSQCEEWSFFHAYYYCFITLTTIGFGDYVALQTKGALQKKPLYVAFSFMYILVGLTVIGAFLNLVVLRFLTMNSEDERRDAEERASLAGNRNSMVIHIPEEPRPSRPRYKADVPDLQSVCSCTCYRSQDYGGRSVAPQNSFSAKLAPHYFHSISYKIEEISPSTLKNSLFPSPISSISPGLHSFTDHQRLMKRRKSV
Kir21 block = inhibitors of mouse Kir2.1 inward-rectifier potassium channel | Inward rectifier potassium channel 2 (Mus musculus), P35561 | B-score at 10 µM | HEK293-Kir2.1, FluxOR thallium flux fluorescence; hits give low values | AID 1672, 2009 | 0.85% of 310,000 active;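 active = fluorescence ratio B-score at or below minus 3 SD of library scores, with starting-brightness B-score within 2 SD, cut at about -4.2 in these data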;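 note: channel flux triggered by added potassium and thallium sulfate stimulus; B-score of peak minus minimum fluorescence over baseline after thallium stimulus; more negative B-score means stronger Kir2.1 block with less thallium influx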
KCNK3 inh = human KCNK3 channel inhibitors, primary screen, CHO cells, FluxOR thallium flux, B-score. B-score at 10 µM. Potassium channel subfamily K member 3 (Homo sapiens), O14649. 0.84% of 340,000 active. AID 602410, 2012. FluxOR fluorescence; hits give low values;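 active = B-score under library mean minus 4 SD, starting fluorescence ratio at most library mean plus 5 SD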;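 note: more negative B-score means stronger inhibition of thallium flux through KCNK3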
KCNQ1 act = potentiators or activators of KCNQ1 channel, primary screen, cell-based, thallium flux, high-throughput; 0.35% of 310,000 active; AID 2648, 2010; CHO-K1 KCNQ1, thallium flux FluxOR fluorescence; hits give high values; Potassium voltage-gated channel subfamily KQT member 1 (Homo sapiens), P51787; B-score at 10 µM;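 active = fluorescence ratio B-score, a plate-corrected score, at least three library SD, with initial intensity B-score within 5 SD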
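System: Stable KCNQ1 CHO-K1 line | Incubation: 90 min dye loading and 20 min compound exposure, both at room temperature | Measure: Ratio B score | Medium: Assay buffer for compound exposure, DMSO matched across wells | Compound dosing: Single-concentration screen | Probe or stimulus: K+/Tl+ depolarizing stimulus | Measured by: Kinetic FluxOR fluorescence, 10 s baseline plus 110 s post-stimulus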
Numbers without * were called inactive; i = inactive; x = not tested or not shown. An excerpt weighted towards active compounds, which were near 3.7% of everything screened.

SMILES	hERG protect	KCNQ1 inh	KCNK9 block	Kir21 block	KCNK3 inh	KCNQ1 act
Cc1ccc(-c2noc(CCC(=O)NCCN3CCc4ccccc4C3)n2)cc1	-1	i	i	-8.8*	i	i
O=C(Nc1ccc2c(c1)OCO2)Nc1ccc2c(c1)OCO2	-7	i	i	-1.1	i	i
CC(=O)C[C@H]1c2cc(C(F)(F)F)ccc2S(=O)(=O)N1C1CCCCC1	-2	i	i	-2.4	i	10*
Oc1cccc(NC(=S)Nc2cccnc2)c1	-4	i	i	-0.04	i	i
NNC(=O)c1[nH]c2ccc([N+](=O)[O-])cc2c1-c1ccccc1	-2	i	i	-0.66	i	i
CC(C)Cc1c2c([nH]c(=S)c1C#N)CCCC2	-2	i	i	-0.85	i	i
O=C(NCCc1nnc2ccc(N3CCCC3)nn12)c1ccccc1	-10	i	i	0.5	i	i
CN1CCS/C1=C/C=C1\SC(=S)N(CC(=O)O)C1=O	-32	14*	i	-12	i	i
Cc1ccc(S(=O)(=O)N(CC(=O)c2ccc(Cl)cc2)C(=O)N2CCN(C)CC2)cc1	-4	i	i	0.63	i	i
CN(C(=O)CSc1ncnc2sc(-c3ccccc3)cc12)C1CCS(=O)(=O)C1 (centres undefined)	49*	i	i	1.6	i	77*
CC(Oc1cc2oc(=O)c3c(c2cc1Cl)CCCC3)C(=O)NCCN1CCOCC1 (centres undefined)	-9	i	i	1.3	i	i
COc1cccc(NC(=O)CCN2C(=O)C3CC=CCC3C2=O)c1 (centres undefined)	-8	i	i	0.45	i	i
COc1cccc(CCC2C(=O)CCCC2=O)c1	x	x	x	x	i	x
CN1CCN(C(=O)CN(c2ccccc2)S(=O)(=O)N(C)C)CC1	0	i	i	1.5	x	i
c1ccc(-c2csc(N3CCN(c4ccccn4)CC3)n2)cc1	-1	i	-6.7*	1.5	i	i
O=C1Nc2ccccc2/C1=C/c1cnc(-c2ccccc2)[nH]1	-5	i	-6.6*	-1.6	i	i
COc1ccc(OC)c(S(=O)(=O)Nc2ccc3c(c2)N(C(C)=O)CCC3)c1	-11	i	i	-0.12	i	13*
O=C(NCCCl)Nc1ccccc1OCCOc1ccccc1NC(=O)NCCCl	-9	i	-7*	1.1	i	i
Cc1cccc(C2Nc3ccccc3C(=O)N2CCc2ccccc2)n1 (centres undefined)	-3	i	i	-2.3	i	i
C=CCN(c1ccc(C(=O)NCCCn2ccnc2)cc1)S(C)(=O)=O	-5	i	i	-1.4	i	i
COc1ccc(OC)c(CN2CCN(C(=O)CCC(=O)c3cccs3)CC2)c1	-20	i	i	0.66	i	i
Cc1cccc(N(C(=O)c2nsc(Cl)c2Cl)C(C(=O)NC2CCCC2)c2ccc(O)cc2)c1 (centres undefined)	-10	i	i	-0.27	i	i
Cc1cccc(C(=O)NCC(=O)N2CCN(c3ccc(Cl)cc3)CC2)c1	-3	i	i	1.4	i	i
CC(c1ccccc1)n1c(-c2cccs2)nc2c(c(=O)c3ccccc3n2C)c1=O (centres undefined)	-5	i	-8.1*	-0.31	i	i
O=[N+]([O-])c1ccccc1CN1CCN(S(=O)(=O)Cc2ccccc2)CC1	-3	i	i	0.02	i	i
OCC1(CCc2ccccc2)CCN(Cc2cc(Cl)ccc2O)CC1	-14	i	i	-4.8*	i	i
Cc1ccc(N(Cc2ccccc2)C(=O)c2cccc(S(=O)(=O)N3CC(C)OC(C)C3)c2)cc1 (centres undefined)	-16	i	i	-0.12	i	i
O=C(COC(=O)c1ccco1)Nc1nc2ccccc2s1	7.3*	i	i	0.03	i	i
